Our source for the MIC values is ChEMBL document CHEMBL1141423, “Antimicrobial ambiguines from the cyanobacterium Fischerella sp. collected in Israel” (2007).

The MIC is the smallest concentration in the dilution series that meets the test's criterion for growth inhibition. High values mean a less susceptible organism, low ones a more susceptible organism.

Common to all, as to format: functional
One experiment relates to Escherichia coli. Nature of the experiment: Antibacterial activity against Escherichia coli ESS K12. Put shortly:
(§1)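 Broth-based antibacterial test run in LB broth, with puramycin as the reference agent.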

The subject of the next experiment is Saccharomyces cerevisiae. Nature of the experiment: Antifungal activity against Saccharomyces cerevisiae. Put shortly: (§2)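 Yeasts were tested in YPD broth, with amphotericin B as the reference antifungal.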
The nature of experiment [1]: Antibacterial activity against Staphylococcus albus. Put shortly: as §1
The next experiment relates to Candida albicans. The experiment is described as follows: Antifungal activity against Candida albicans ATCC 90028. Put shortly: as §2
The subject of a further experiment is Bacillus subtilis. Nature of the experiment: Antibacterial activity against Bacillus subtilis. Put shortly:
as §1

Molecules are shown by their SMILES. ≈ marks a conversion by molar mass, not a printed value.

Turning to `[C-]#[N+][C@@H]1[C@@H]2c3c(C(C)(C)C=C)[nH]c4cccc(c34)C(C)(C)[C@H]2CC[C@]1(C)C=C`, the MIC came to 10 µg/mL (≈ 26.8 µM) against Escherichia coli; 5 µg/mL (≈ 13.4 µM) against Saccharomyces cerevisiae; 0.625 µg/mL (≈ 1.68 µM) in experiment [1]; 6.25 µg/mL (≈ 16.8 µM) against Candida albicans; 1.25 µg/mL (≈ 3.36 µM) with Bacillus subtilis.

`COc1ccc(C[C@H](N)C(=O)N[C@H]2[C@@H](O)[C@H](n3cnc4c(N(C)C)ncnc43)O[C@@H]2CO)cc1` [PUROMYCIN] had a minimum inhibitory concentration (MIC) against Saccharomyces cerevisiae of 0.312 µg/mL (≈ 0.662 µM).

With `C[C@@H]1[C@H](O)[C@@H](C)/C=C/C=C/C=C/C=C/C=C/C=C/C=C/[C@H](O[C@@H]2O[C@H](C)[C@@H](O)[C@H](N)[C@@H]2O)C[C@@H]2O[C@](O)(C[C@@H](O)C[C@@H](O)[C@H](O)CC[C@@H](O)C[C@@H](O)CC(=O)O[C@H]1C)C[C@H](O)[C@H]2C(=O)O` [AMPHOTERICIN B], in the experiment with Candida albicans, the MIC is 1.56 µg/mL (≈ 1.69 µM).

Turning to `CN[C@@H]1[C@H](O[C@H]2[C@H](O[C@H]3[C@H](O)[C@@H](O)[C@H](N=C(N)N)[C@@H](O)[C@@H]3N=C(N)N)O[C@@H](C)[C@]2(O)C=O)O[C@@H](CO)[C@H](O)[C@H]1O` [STREPTOMYCIN], the minimum inhibitory concentration (MIC) in the experiment with Escherichia coli is 0.312 µg/mL (≈ 0.536 µM); in experiment [1], 0.156 µg/mL (≈ 0.268 µM); in the experiment with Bacillus subtilis, 2.5 µg/mL (≈ 4.3 µM).

Regarding `C=C[C@@]1(C)CC[C@@H]2C(C)(C)c3cccc4[nH]c5c(c34)[C@@]2(O)[C@]1(C#N)[C@H]1O[C@H]1C5(C)C` [AMBIGUINE I ISONITRILE], the MIC against Escherichia coli was 2.5 µg/mL (≈ 6.21 µM); against Saccharomyces cerevisiae, 0.312 µg/mL (≈ 0.775 µM); in experiment [1] it was 0.078 µg/mL (≈ 0.194 µM); against Candida albicans, 0.39 µg/mL (≈ 0.969 µM); in the experiment on Bacillus subtilis it was 0.312 µg/mL (≈ 0.775 µM).
